# NTR1 ag = NTR1 (human) agonism | NTR1-U2OS beta-arrestin-GFP spot imaging, agonist mode | activation, % at 20 µM | 330,000 tested, 0.17% active | AID 493036;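 active = activation at or above 40% of the spot to cytoplasm intensity ratio, with at least 20 cells analyzed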;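 note: 0% = DMSO without peptide and 100% = 100 nM NTR1 peptide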
# PLC-beta3 inh = blocks human PLC-beta3 enzyme activity. Q01970. inhibition, % at 12.2 µM. Purified PLC-beta3, fluorogenic substrate, fluorescence. 370,000 tested, 0.18% active; in the data active = inhibition above about 11%;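 note: 0% = median of compound wells on plate and 100% = full blocker control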
# PLCg1 inh = inhibitors of human phospholipase C gamma1; P19174; purified PLC-gamma1, fluorogenic substrate, fluorescence; inhibition, % at 12.2 µM; 370,000 tested, 0.84% active; in the data active = inhibition above about 9.5%
# Target sequence (P19174 whole entry, looked up): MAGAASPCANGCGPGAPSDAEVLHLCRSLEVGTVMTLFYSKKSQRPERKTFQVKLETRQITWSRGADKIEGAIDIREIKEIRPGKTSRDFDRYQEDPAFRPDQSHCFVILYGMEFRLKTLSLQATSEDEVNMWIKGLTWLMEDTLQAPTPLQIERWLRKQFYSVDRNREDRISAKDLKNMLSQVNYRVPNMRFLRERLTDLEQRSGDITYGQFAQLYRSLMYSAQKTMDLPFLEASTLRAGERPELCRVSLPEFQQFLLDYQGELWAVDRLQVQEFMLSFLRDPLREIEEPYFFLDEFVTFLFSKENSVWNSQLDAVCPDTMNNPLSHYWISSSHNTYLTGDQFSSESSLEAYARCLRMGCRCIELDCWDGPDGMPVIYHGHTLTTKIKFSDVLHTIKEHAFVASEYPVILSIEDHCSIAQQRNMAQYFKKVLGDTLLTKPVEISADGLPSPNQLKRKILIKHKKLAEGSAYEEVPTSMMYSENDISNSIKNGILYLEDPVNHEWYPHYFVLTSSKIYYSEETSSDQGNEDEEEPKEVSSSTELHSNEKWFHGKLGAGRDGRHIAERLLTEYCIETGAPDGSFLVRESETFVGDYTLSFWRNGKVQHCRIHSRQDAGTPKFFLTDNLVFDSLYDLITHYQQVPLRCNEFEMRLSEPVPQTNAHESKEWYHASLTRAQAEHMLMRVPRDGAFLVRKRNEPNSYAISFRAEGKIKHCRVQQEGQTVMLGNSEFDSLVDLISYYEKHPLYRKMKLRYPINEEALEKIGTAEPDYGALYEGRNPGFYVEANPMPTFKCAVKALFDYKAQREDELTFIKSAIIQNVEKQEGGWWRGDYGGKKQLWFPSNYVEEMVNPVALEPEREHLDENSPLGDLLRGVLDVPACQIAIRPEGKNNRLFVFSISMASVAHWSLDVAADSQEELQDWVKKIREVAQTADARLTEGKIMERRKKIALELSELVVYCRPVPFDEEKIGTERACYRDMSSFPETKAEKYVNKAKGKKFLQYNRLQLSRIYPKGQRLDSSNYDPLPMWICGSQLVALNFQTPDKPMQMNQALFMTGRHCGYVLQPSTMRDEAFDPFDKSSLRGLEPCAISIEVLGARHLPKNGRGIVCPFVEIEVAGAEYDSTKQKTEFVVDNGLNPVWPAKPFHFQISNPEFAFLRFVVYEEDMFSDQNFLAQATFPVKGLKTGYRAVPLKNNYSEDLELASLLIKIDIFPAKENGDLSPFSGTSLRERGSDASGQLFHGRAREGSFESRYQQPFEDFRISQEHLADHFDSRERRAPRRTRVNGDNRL
# Arr AP2 block = human beta-arrestin and AP2 interaction inhibition. FITC-arrestin peptide / GST-AP2 beads, flow cytometry; AP2 beta2 appendage carries R879A mutation. inhibition, % at 10 µM. 340,000 tested, 0.31% active;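 active = inhibition above a set limit, near 3 SD of compounds lacking own fluorescence, cut at about 54% in these data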;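 note: plate controls were DMSO wells for no effect and 5 µM unlabelled arrestin peptide for full effect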
#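 test system = AP2 appendage R879A on GSH beads | buffer or medium = PBS plus Tween 20 (0.05%) and BSA (0.1%) | incubation = 12 min plus 1 h, RT | detection = bead flow cytometry, FITC channel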
# Arr AP2 CP1 = inhibitors of human beta-arrestin and AP2 interaction | 1,300 tested, 2% active | AID 504908 | shares compounds with Arr AP2 block | inhibition, % at 10 µM | GST-AP2 beads, FITC arrestin peptide binding, flow cytometry; GST-fused beta2-adaptin appendage, R879A mutant;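 active = inhibition above a set limit, roughly 3 SD of non-fluorescent compound noise, cut at about 38% in these data; inactive = inhibition at or below that limit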;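 note: loss of bead fluorescence from 50 nM FITC arrestin peptide bound to appendage; 0% = negative control wells and 100% = excess unlabelled arrestin peptide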
# GST-FITC bead = disrupts GST binding to glutathione beads, arrestin-AP2 artifact; inhibition, % at 10 µM; 1,300 tested, 2% active; GST-fluorescein binding to GSH beads, fluorescence, counter-screen; AID 588338; shares compounds with Arr AP2 block;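 active = inhibition above 50%, about 3 SD of the inhibition seen with non-fluorescent compounds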;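 note: fluorescein maleimide labelled GST captured on 4 micron glutathione beads; higher means more loss of bead fluorescence from quenching or blocked binding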
# Starred values were filed as active, the others as inactive; i = inactive; . = no result shown. A selection: hits, their analogues and other compounds. The true share with any hit is near 1.3%.
SMILES,NTR1 ag,PLC-beta3 inh,PLCg1 inh,Arr AP2 block,Arr AP2 CP1,GST-FITC bead
COc1cc(C(=O)O)nc2ccccc12,-0.3,0.8,0.7,56.4*,-10.3,-2.2
COc1ccc(CNC(=O)CN(CC2CCCO2)C(=O)CNS(=O)(=O)c2ccc(C)cc2)cc1 (stereo not drawn),0.3,1.2,1.0,77.4*,-3.7,0.7
CCOc1ccc(S(=O)(=O)N2CCCCC2)cc1NC(=O)c1cccnc1OCC,9.6,-3.0,-0.7,14.4,-7.0,14.5
Cc1ccccc1C(=O)NC1CCCCN(Cc2cccc(C(F)(F)F)c2)C1=O (stereo not drawn),.,-2.0,1.9,.,.,.
COc1ccc(S(=O)(=O)N2CCOCC2)cc1NC(=O)c1ccncc1,1.1,-5.1,1.2,1.7,-5.6,-2.0
O=[N+]([O-])c1cc(S(=O)(=O)N2CCCC2)ccc1N/N=C/c1cccnc1,2.0,4.0,8.9,69.6*,16.7,28.4
CCOc1ccc(C(CC(=O)O)NC(=O)c2sc3ccccc3c2Cl)cc1 (stereo not drawn),1.3,-6.3,0.2,104.2*,-4.5,-4.4
COc1ccc(-n2c(SCC(=O)O)nc3sc4c(c3c2=O)CCCC4)cc1,0.4,-1.4,1.8,58.7*,-3.5,0.0
CCn1ncc(Br)c1C(=O)NC1CCCCCCC1,-0.2,-10.5,0.2,60.0*,-3.5,-8.3
COc1ccc(CNS(=O)(=O)c2cc(Br)ccc2Br)c(OC)c1,.,-0.8,8.7,.,.,.
CCOC(=O)NCc1ccc(CNC(=O)OCC)cc1,-1.2,2.9,-1.1,-9.0,.,.
CCc1nnc(SCC(=O)Nc2ccc(C(C)=O)cc2)nc1CC,1.1,-3.6,-2.3,82.7*,17.9,1.4
CC(C)NC(=O)Cn1c(-c2cncs2)nc2ccccc21,.,-1.4,1.5,.,.,.
COC1c2ccccc2C(=O)N1Cc1ccc(F)cc1 (stereo not drawn),-0.4,-1.7,0.1,61.3*,8.4,-10.5
O=C(O)CSc1nc2sc3c(c2c(=O)n1-c1ccccc1)CCC3,1.6,-2.7,-0.8,5.0,.,.
c1coc(-c2nnc3n2N=C(c2ccc4c(c2)OCO4)CS3)c1,.,3.6,2.5,.,.,.
O=[N+]([O-])c1ccc(/C=C/c2ccc3cccc(O)c3n2)cc1,0.6,-2.0,0.5,56.6*,-7.8,-5.4
O=C1C(Cl)=C(N2CCCCC2)C(=O)C(Cl)=C1c1cnc(N2CCCCC2)s1,3.2,.,.,98.1*,67.6*,18.2
O=C(NC1CCCCC1)N1CCN(CCc2ccccc2)CC1,-0.3,1.6,1.9,54.2*,-1.5,-1.6
CN(C)c1cccc(/C=C2\CC3(OC(=O)c4ccc(F)cc4)CCCN2C3)c1 (stereo not drawn),.,-4.6,-4.1,.,.,.
C=C(C)[C@@H]1CC=C(CN2CCN(Cc3ccccc3)CC2)CC1,1.1,-0.6,5.9,60.0*,-3.9,1.8
Clc1ccc(OCc2nnnn2-c2ccccc2)cc1,-0.8,-1.3,2.0,73.2*,4.6,-4.8
Cc1ccc(S(=O)(=O)N2CCCCC2)cc1NC(=O)c1cc(=O)[nH]c2ccccc12,8.0,-18.2,-7.5,67.1*,2.5,-2.6
COCCN(C[C@@H]1[C@H](c2ccccc2)[C@H](CO)N1c1nc(C)c(C)s1)S(=O)(=O)c1ccccc1[N+](=O)[O-],.,0.8,1.6,.,.,.
CC1(c2nnnn2-c2ccc3c(c2)OCCO3)CSCC(=O)N1CCc1c[nH]c2ccccc12 (stereo not drawn),.,2.8,-0.3,.,.,.
SMILES,NTR1 ag,PLC-beta3 inh,PLCg1 inh,Arr AP2 block,Arr AP2 CP1,GST-FITC bead
Cc1nn(-c2ccccc2)c2sc(C(=O)NCc3ccc4c(c3)OCO4)cc12,.,-1.8,2.9,.,.,.
CCOc1ccc(NC(=O)CC2C(=O)N(c3ccc(OC)cc3)C(=O)N2CCc2ccc(OC)c(OC)c2)cc1 (stereo not drawn),0.2,1.4,1.1,55.8*,0.2,-0.7
CCCCc1n[nH]c2c1/C(=N/O)CC(C)(C)C2,-0.3,1.5,0.7,3.0,.,.
O=C(NC1=NCCS1)c1ccc(Cl)c(S(=O)(=O)N2CCOCC2)c1,0.3,4.0,2.3,56.5*,-0.8,-13.5
COc1ccc(N2CCN(C(CNS(=O)(=O)c3cc(F)ccc3F)c3cccnc3)CC2)cc1 (stereo not drawn),-0.1,4.3,-0.4,84.2*,16.4,-11.4
O=C(COC(=O)c1ccc(F)cc1F)c1ccc[nH]1,1.0,-0.9,2.0,71.8*,-4.5,1.9
O=C(CCn1nnc2ccccc21)N1CCN(c2ccccc2F)CC1,.,-0.7,0.6,.,.,.
COc1ccc(NS(=O)(=O)c2cc(NC(=O)c3cnc(C)cn3)ccc2N2CCCC2)cc1,10.0,-3.0,-0.9,-15.4,.,.
COC(=O)C1=C(C)N(C)C(=NCC2CC2)NC1c1ccc(Cl)cc1 (stereo not drawn),.,2.7,0.5,.,.,.
O=C(O)[C@H]1CC=C[C@H]2CCN(Cc3ccc(Cl)c(Cl)c3)C(=O)[C@@H]12,-0.5,-15.4,-9.0,67.0*,-4.3,0.7
O=C(CSc1nnc(-c2ccccn2)n1-c1ccccc1)c1ccc(F)cc1,.,-0.8,2.6,.,.,.
CCn1c(=O)n(CC)c2cc(N3CCCC3)c(NC(=O)c3ccc(F)cc3)cc21,3.6,-100.8,-64.8,6.9,10.6,1.1
COc1ccc(NC(=O)N(C)C[C@H]2Oc3c(NC(=O)C4CCCCC4)cccc3C(=O)N([C@H](C)CO)C[C@@H]2C)cc1,-1.3,3.0,-0.1,-26.3,.,.
COCCCn1c(C)nnc1SCC(=O)NCc1ccco1,-0.4,-1.3,-1.8,54.5*,5.8,0.1
CCn1ccnc1CN(C)Cc1cn(-c2cccc(C)c2)nc1-c1cccc(F)c1,4.6,4.1,7.6,8.4,.,.
COc1cccc(CN(C)CC(=O)Nc2cc3oc4ccccc4c3cc2OC)c1,3.2,-5.8,-6.6,2.6,0.6,-0.4
COc1ccc(NC(=O)c2cc(C)nc3ccccc23)cc1S(=O)(=O)N1CCOCC1,-0.6,3.1,2.4,6.0,-9.6,-4.8
COCCCN1C(=O)[C@H](CC(=O)N2CCCC2)[C@]2(C(=O)OC)CCCCC=C12,.,0.6,0.3,.,.,.
COc1ccc(Cl)cc1NC(=O)COC(=O)C1CCCCC1,-0.6,-6.0,-0.1,56.7*,6.3,-7.3
Cc1ccc(CN2C(=O)CCC2C(=O)NCCN2CCOCC2)cc1 (stereo not drawn),1.4,7.9,6.9,6.0,-9.7,-4.5
NC1=NCC(O)=C1c1nc2ccccc2[nH]1,0.1,-11.9,-6.9,65.6*,-8.6,4.0
CCN(CC(=O)Nc1ccc(OC)cc1)C(=O)c1oc2c(Cl)cccc2c1C,2.2,-5.1,1.7,6.7,.,.
COC(=O)C[C@@H]1CC[C@H]2[C@H](COc3ccc(NC(=O)Nc4ccc(C#N)cc4)cc3C(=O)N2C)O1,.,-1.9,-0.1,.,.,.
CCN(C(=O)CSc1nc2ccccc2[nH]1)C1CCS(=O)(=O)C1 (stereo not drawn),-0.9,-3.7,1.1,54.4*,-5.8,-6.5
CCOc1ccc(NC(=O)c2ccc(NC(=O)COC(=O)Cc3ccc(OC)cc3)cc2)cc1,-1.5,1.6,0.4,55.0*,4.8,-5.2

# Assay outcomes deposited in PubChem by several laboratories.
